Compound activity (PubChem BioAssay)
This is a sample that favours compounds with a hit; in the whole collection about 1.2% have one here.
M1 PAM parental = nonselective calcium activators in parental CHO-K1 cells, primary screen, counter-screen for M1 PAM project, cell-based, Fluo-8 calcium fluorescence, full deck, 1536-well; ATP EC20; 0% at ATP EC20, 100% at ATP max; activation, % at 3 µM; hit rate 0.02% among 360,000;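 active = activation above the run cutoff, the mean activation of all test compounds plus 3 SD, cut at about 40% in these data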;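 also: peak over basal fluorescence ratio in a 140 s read after ATP addition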
CHO-K1 Ca antag = counter-screen for M1 antagonists: effect in parental CHO-K1 cells | inhibition, % at 3 µM | hit rate 0.6% among 360,000 | AID 602250 | ATP-induced calcium, Fluo-8 fluorescence;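 active = inhibition above a per-plate cutoff, the plate's mean sample inhibition plus 3 SD, cut at about 24% in these data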;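 also: 0% = DMSO plus EC80 ATP and 100% = DMSO alone without ATP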
TRPN1 ag = zebrafish TRPN1 channel agonists, primary screen, cell-based, HEK293, calcium fluorescence | activation, % at 3 µM | HEK293 zebrafish TRPN1-YFP, Fluo-8 calcium fluorescence; 100% = response to 87 µM carbachol | hit rate 0.18% among 220,000 | transient receptor potential cation channel N1 (TRPN1/NompC), Danio rerio;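 active = activation above its plate's cutoff, the mean activation of test wells on that plate plus 3 SD, cut at about 19% in these data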;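 also: 0% = DMSO alone and 100% = 87 µM carbachol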
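Control set: carbachol 87 µM as high control, DMSO as low control; system: HEK293 stable line with zebrafish TRPN1-YFP; read-out: % activation versus carbachol response; detection: intracellular calcium fluorescence with Fluo-8; doses: single test compound dose, 3 µM nominal, 0.3% DMSO; schedule: dye 1 h 37 °C plus 30 min RT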
CHO-K1 Ca ag = counter-screen for M1 agonists: effect in parental CHO-K1 cells; hit rate 0.48% among 360,000; Fluo-8 calcium fluorescence; scaled to maximal ATP response, vehicle zero; activation, % at 3 µM; in the data active = activation above about 15%;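 also: untransfected CHO-K1 host cells lacking M1 receptor as counterscreen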
TRPML3 ag = human TRPML3 channel agonists, primary screen, cell-based, HEK293 TRPML3-YFP, Fluo-8 calcium fluorescence, 3 µM; hit rate 0.29% among 220,000; 100% = the carbachol control signal; Mucolipin-3 (Homo sapiens), Q8TDD5; activation, % at 3 µM; AID 1448, 2008;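 active = activation above its plate's cutoff, the mean activation of the plate's test wells plus 3 SD, cut at about 12% in these data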;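 also: 0% = DMSO only wells and 100% = carbachol wells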
Target sequence (Q8TDD5 whole entry, looked up): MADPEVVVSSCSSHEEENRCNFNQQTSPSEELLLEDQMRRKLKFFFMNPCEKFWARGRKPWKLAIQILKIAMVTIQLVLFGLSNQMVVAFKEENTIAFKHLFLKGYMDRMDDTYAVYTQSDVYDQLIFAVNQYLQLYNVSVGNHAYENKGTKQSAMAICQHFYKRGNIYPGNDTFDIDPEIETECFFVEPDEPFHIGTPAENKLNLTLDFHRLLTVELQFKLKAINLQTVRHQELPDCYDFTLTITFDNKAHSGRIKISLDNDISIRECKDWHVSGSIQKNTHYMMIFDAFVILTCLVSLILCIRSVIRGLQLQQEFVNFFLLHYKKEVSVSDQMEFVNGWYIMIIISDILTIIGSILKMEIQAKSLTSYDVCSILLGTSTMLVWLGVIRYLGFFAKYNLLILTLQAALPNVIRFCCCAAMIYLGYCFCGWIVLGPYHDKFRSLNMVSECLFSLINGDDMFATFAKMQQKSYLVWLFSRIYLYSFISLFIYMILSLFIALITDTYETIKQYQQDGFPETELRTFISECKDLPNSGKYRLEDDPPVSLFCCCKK
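system = HEK293 cells stably carrying human TRPML3-YFP | doses = one concentration, 3 µM nominal, 0.3% DMSO | timing = dye loading 1 h 37 °C then 30 min ambient, 125 s read | detection = Fluo-8 calcium dye fluorescence, ex 470-495, em 515-575 nm | benchmarks = high control carbachol 87 µM, low control DMSO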
The depositor's hits bear a star; · = no result given.

SMILES	M1 PAM parental	CHO-K1 Ca antag	TRPN1 ag	CHO-K1 Ca ag	TRPML3 ag
O=C(CNC(=O)C1CCCCC1)Nc1ccccc1Cl	21	-3	1	0	0
Nc1nc(Nc2ccccc2F)nc(N2CCOCC2)c1[N+](=O)[O-]	9	5	-1	18*	0
NC(=O)c1ccsc1NC(=O)COC(=O)CNC(=O)c1cccc([N+](=O)[O-])c1	11	-10	·	7	·
CCN(CC)S(=O)(=O)c1cccc(C(=O)N/N=C/c2ccc(OC)c(O)c2)c1	-14	27*	0	1	1
COc1ccc(N(C)C(=O)c2ccc3nc(-c4ccccc4)c(-c4ccccc4)nc3c2)cc1	17	-8	1	2	0
C=CCC1(CC=C)CCCN1C(=O)c1cc(COc2ccc(C)nc2)on1	-28	49*	·	16*	·
O=c1[nH]c2cc(Cl)c(Br)cc2o1	15	-3	·	16*	·
Cc1ccc(N2C(=O)CS/C2=C(\C(Cl)=C(Cl)Cl)[N+](=O)[O-])cc1	21	-6	1	2	2
O=C(COC(=O)c1cccc(OC(F)F)c1)Nc1cc(S(=O)(=O)N2CCCC2)ccc1Cl	8	-4	·	2	·
O=C(NCc1cccc(C(F)(F)F)c1)c1ccc2sc(C3=C[C@@H](O)[C@@H](O)[C@@H](CO)O3)nc2c1	9	-1	·	0	·
O=C(NC(=S)NNC(=O)c1ccco1)c1ccc(Br)cc1	6	-2	·	18*	·
CCC(c1nnnn1-c1ccc2c(c1)OCCO2)N1CCN(c2cc(C)ccc2C)CC1 (centres undefined)	19	-38	·	0	·
COCCCN1C(=O)C(CC(=O)NCc2cccc3ccccc23)CC(C(=O)N2CCCCCC2)=C1C (centres undefined)	23	-18	·	6	·
O=C(N/N=C/c1cn(-c2cccs2)nc1-c1ccccc1)c1ccccc1O	-7	29*	-1	13	0
CCn1c(=O)c2ccccc2n(Cc2cccc(C)c2)c1=O	-25	27*	·	0	·
COc1cc(SC)ccc1C(=O)NCCc1c[nH]c2ccccc12	11	0	·	3	·
Cc1ccccc1C(=O)Nc1cccc(NC(=S)NC(=O)c2cccs2)c1	14	3	2	2	0
CC(C)C[C@H]1CNC(=S)N1C[C@H]1CCCN1C[C@H](Cc1ccc(O)cc1)N1C[C@H](CC(C)C)N(CCc2ccccc2)C1=S	-2	-3	·	-1	·
COc1ccc(CNC(=O)c2cnn3c(C(F)F)cc(C)nc23)cc1OC	-5	26*	4	4	1
O=C(OCc1nc2ccccc2[n+]([O-])c1C(=O)c1ccccc1)c1ccco1	-19	24*	3	1	0
COc1ccc(S(=O)(=O)N2CCN(C)CC2)cc1	9	-5	·	0	·
CC(C)(C)c1ccc(COC(=O)Nc2ccc(F)cc2)cc1	24	-12	0	1	0
Cc1nc2ccccc2c2oc(C(=O)Nc3ccc(C(C)C)cc3)cc12	-12	25*	0	0	0
CC(N)c1csc(Nc2ncccn2)n1 (centres undefined)	-5	25*	·	1	·
CCN(CC)C(=O)Oc1ccc(Cl)c2cccnc12	4	-9	-3	-1	-1
SMILES	M1 PAM parental	CHO-K1 Ca antag	TRPN1 ag	CHO-K1 Ca ag	TRPML3 ag
CCCCn1nnnc1C(c1ccccc1)N1CCN(c2c(Cl)cncc2Cl)CC1 (centres undefined)	22	-13	·	2	·
O=C(NCC1CCCO1)c1cccc2c1C(=O)c1ccc(N3CCC(Cc4ccccc4)CC3)cc1S2(=O)=O (centres undefined)	-3	12	·	17*	·
CC(C)(C)OC(=O)NCc1ccc(CNC(=O)c2nc[nH]c2C(=O)NCc2ccc(CNC(=O)OC(C)(C)C)cc2)cc1	-18	29*	·	-1	·
CS(=O)(=O)Nc1cccc(-c2ccc3nncn3c2)c1	9	-6	·	0	·
CCOC(=O)Cc1csc(NC(=O)Nc2ccc(Cl)cc2)n1	-24	16	16	18*	8
CCn1c(SCC(=O)NCCc2ccccc2)nnc1-c1cccs1	10	6	-1	0	-1
CCOc1cc(/C=N/NC(=O)c2cc(C)[nH]n2)ccc1OC(=O)c1ccc([N+](=O)[O-])cc1	·	·	1	·	1
CC(=O)OC[C@@H]1CN(Cc2ccccc2)C[C@H](n2cnc3c(Nc4ccccc4)ncnc32)O1	9	2	·	4	·
